In paper PMC10184136 (RSC Advances, 2023):
“Also recorded” adds a separate entry of the source.

How the values were obtained:
[1] = test system: red blood cell membrane (bovine erythrocytes); experiment: Hemolytic activity; assay type: cell-based; settings: bovine erythrocyte (RBC) suspension, pH 7.4
Outline: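 Bovine blood was collected in EDTA, diluted with 0.9% NaCl and centrifuged at 1000×g for 10 min. Erythrocytes were suspended in phosphate saline buffer, pH 7.4. 20 μl of a 10 mg ml−1 compound solution was added to 180 μl RBC suspension and incubated 30 min at room temperature. PBS was the negative control and Triton X-100 the positive control. % hemolysis was calculated by formula; mean ± SEM.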

[2] = target: calf intestinal alkaline phosphatase (CIALP) (Bos taurus, UniProt P19111); experiment: Alkaline phosphatase inhibition assay; assay type: biochemical
calf intestinal alkaline phosphatase (CIALP), sequence (P19111 20-506 limits assumed): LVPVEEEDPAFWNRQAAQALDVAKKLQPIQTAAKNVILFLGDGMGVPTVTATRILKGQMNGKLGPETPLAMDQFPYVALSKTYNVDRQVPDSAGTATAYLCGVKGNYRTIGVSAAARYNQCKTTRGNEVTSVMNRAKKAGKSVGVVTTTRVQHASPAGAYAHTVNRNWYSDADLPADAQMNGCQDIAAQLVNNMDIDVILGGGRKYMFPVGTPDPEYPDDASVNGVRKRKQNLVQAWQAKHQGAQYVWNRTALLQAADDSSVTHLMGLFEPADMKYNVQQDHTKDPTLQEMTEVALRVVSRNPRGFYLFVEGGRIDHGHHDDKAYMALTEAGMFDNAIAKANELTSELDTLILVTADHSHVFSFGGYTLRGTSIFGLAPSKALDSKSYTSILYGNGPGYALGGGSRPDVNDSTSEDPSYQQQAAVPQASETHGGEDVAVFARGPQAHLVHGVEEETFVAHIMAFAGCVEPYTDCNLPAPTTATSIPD

alkaline phosphatase = alkaline phosphatase (Bos taurus, UniProt P19111); experiment: Kinetic analysis; assay type: biochemical, calf; settings: for K m / V max: substrate p-NPP
alkaline phosphatase, sequence (P19111 20-506 limits assumed): as above
Outline: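 Run under the same pre-incubation and conditions as the CIALP p-NPP assay. p-NPP was used at 10, 5, 2.5, 1.25, 0.625 and 0.3125 mM with inhibitor at 0, 0.106, 0.211 and 0.422 μM. Initial velocities came from the linear absorbance phase, read at 1-min intervals up to 10 min. Inhibition type was taken from Lineweaver–Burk plots (1/V vs 1/[S]). Ki came from a secondary plot of slope vs inhibitor concentration, with linear least-squares fits.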

| Structure (SMILES) | IC50 [2] [µM] | hemolysis at 30 min, 1 mg/mL [1] [%] | further results |
| --- | --- | --- | --- |
| O=C(CCSc1nnc(-c2ccccc2)o1)Nc1nccs1 [8a, 3-[(5-Phenyl-1,3,4-oxadiazol-2-yl)sulfanyl]-N-(1,3-thiazol-2-yl)propanamide] | 3.98 ± 0.356 | 7.79 ± 0.02 | – |
| Nc1ccc(-c2nnc(SCCC(=O)Nc3nccs3)o2)cc1 [8c, 3-{[5-(4-Aminophenyl)-1,3,4-oxadiazol-2-yl]sulfanyl}-N-(1,3-thiazol-2-yl)propanamide] | 8.73 ± 0.664 | 7.58 ± 0.01 | – |
| Cc1ccc(-c2nnc(SCCC(=O)Nc3nccs3)o2)cc1 [8d, 3-{[5-(4-Methylphenyl)-1,3,4-oxadiazol-2-yl]sulfanyl}-N-(1,3-thiazol-2-yl)propanamide] | 1.88 ± 0.071 | 8.32 ± 0.03 | – |
| Cc1cnc(NC(=O)CCSc2nnc(-c3cccc([N+](=O)[O-])c3)o2)s1 [8h, N-(5-Methyl-1,3-thiazol-2-yl)-3-{[5-(3-nitrophenyl)-1,3,4-oxadiazol-2-yl]sulfanyl}propanamide] | 3.75 ± 0.981 | 8.63 ± 0.02 | – |
| CC(C)(C)CC(C)(C)c1ccc(OCCO)cc1 [Triton X, reference compound] | – | 89 ± 0.01 | – |

Second part, led by results:

| IC50 [2] [µM] | Structure (SMILES) | hemolysis at 30 min, 1 mg/mL [1] [%] | further results |
| --- | --- | --- | --- |
| 5.99 ± 0.417 | O=C(CCSc1nnc(-c2ccc(O)cc2)o1)Nc1nccs1 [8b, 3-{[5-(4-Hydroxyphenyl)-1,3,4-oxadiazol-2-yl]sulfanyl}-N-(1,3-thiazol-2-yl)propanamide] | 5.68 ± 0.04 | – |
| 6.32 ± 0.551 | Cc1cnc(NC(=O)CCSc2nnc(-c3ccccc3)o2)s1 [8e, N-(5-Methyl-1,3-thiazol-2-yl)-3-[(5-phenyl-1,3,4-oxadiazol-2-yl)sulfanyl]propanamide] | 6.84 ± 0.03 | – |
| 2.16 ± 0.118 | Cc1cnc(NC(=O)CCSc2nnc(-c3ccc(O)cc3)o2)s1 [8f, 3-{[5-(4-Hydroxyphenyl)-1,3,4-oxadiazol-2-yl]sulfanyl}-N-(5-methyl-1,3-thiazol-2-yl)propanamide] | 7.47 ± 0.05 | – |
| 0.211 ± 0.019 | Cc1cnc(NC(=O)CCSc2nnc(-c3ccc(N)cc3)o2)s1 [8g, 3-{[5-(4-Aminophenyl)-1,3,4-oxadiazol-2-yl]sulfanyl}-N-(5-methyl-1,3-thiazol-2-yl)propanamide] | 8.82 ± 0.02 | Ki (alkaline phosphatase): 0.42 µM; K m (alkaline phosphatase; 8g 0.106 μM): 360 µM; V max (alkaline phosphatase; 8g 0.106 μM): 0.003004 ΔA min^−1; K m (alkaline phosphatase; 8g 0.211 μM): 360 µM; V max (alkaline phosphatase; 8g 0.211 μM): 0.002406 ΔA min^−1; K m (alkaline phosphatase; 8g 0.422 μM): 360 µM; V max (alkaline phosphatase; 8g 0.422 μM): 0.001826 ΔA min^−1; Inhibition type (alkaline phosphatase; Lineweaver–Burk plots): non-competitively; also recorded: Non-competitive |
